# Experimental data pooled from the literature.
# Lines come from different studies, so protocols differ.
# Target: Acetylcholinesterase (ACHE, Homo sapiens, UniProt P22303)
# Read-out: enzyme activity
# Action: inhibitor
SMILES,method,pH,IC50
C=CCn1c2cc(OC(=O)CCCN3CCN(Cc4ccccc4)CC3)ccc2c2ccnc(C)c21,Ellman,,49.7 nM
O=c1[nH]cc(Br)c(=O)[nH]1,Ellman,,151 nM
CCCCNc1ccc(C(=O)OCCN(CC)CC)cc1,,,18700 nM
C=CCn1c2cc(OC(=O)CCCCCN3CCN(Cc4ccccc4)CC3)ccc2c2ccnc(C)c21,Ellman,,157 nM
COc1cc(NS(C)(=O)=O)ccc1Nc1c2ccccc2nc2ccccc12,,,22500 nM
CNC(=O)Oc1cccc2ccccc12,Ellman,,2780 nM
O=C(CN1C2=NCCN2c2ccccc21)c1ccc(-c2ccccc2)cc1,,,19500 nM
C=CCn1c2cc(OC(=O)CCCCN3CCN(Cc4cccc(C(F)(F)F)c4)CC3)ccc2c2ccnc(C)c21,Ellman,,748 nM
CN1CCN(CCCOc2ccc3occc(=O)c3c2)CC1,Ellman,pH 7.4,65100 nM
CC[n+]1c(-c2ccccc2)c2cc(N)ccc2c2ccc(N)cc21,Ellman,,22900 nM
CC(=O)n1ccc(=O)[nH]c1=O,Ellman,,136 nM
CN1CCN(CCOc2ccc3occc(=O)c3c2)CC1,Ellman,pH 7.4,72900 nM
C#CCNc1nc(NCCCCC2CCN(Cc3ccccc3)CC2)c(C#N)cc1C#N,Ellman,,2.9 nM
C=CCn1c2cc(OC(=O)CCCCCCN3CCN(Cc4ccccc4)CC3)ccc2c2ccnc(C)c21,Ellman,,286 nM
CC(=O)O[C@H]1C[C@@H]2CC[C@@H]3[C@H](CC[C@@]4(C)[C@H]3C[C@H]([N+]3(C)CCCCC3)[C@@H]4OC(C)=O)[C@@]2(C)C[C@@H]1N1CCCCC1,,,16500 nM
C=CCn1c2cc(OC(=O)CCCCN3CCN(Cc4cccc(F)c4)CC3)ccc2c2ccnc(C)c21,Ellman,,106 nM
Cn1ccc(=O)n(C)c1=O,Ellman,,388 nM
COc1ncccc1-c1cnn2ccc(N3CCN(C(=O)OC(C)C)CC3)nc12,,,> 60000 nM
CNC(=O)Oc1cccc2c1OC(C)(C)O2,Ellman,,182 nM
C=CCn1c2cc(OC(=O)CCCCN3CCN(Cc4ccc(Cl)cc4)CC3)ccc2c2ccnc(C)c21,Ellman,,280 nM
C#CCN(C)c1nc(NCCCC2CCN(Cc3ccccc3)CC2)c(C#N)cc1C#N,Ellman,,26.3 nM
C=CCn1c2cc(OC(=O)CCCCN3CCN(Cc4ccccc4Cl)CC3)ccc2c2ccnc(C)c21,Ellman,,116 nM
Cc1ccc(S(=O)(=O)n2cc(Br)c(=O)[nH]c2=O)cc1,Ellman,,88 nM
